PMC5362268 (Cell, 2017)
Residues, ends and D or L forms follow the SMILES beside them. *: point of attachment. Cbz = O=C(OCc1ccccc1)*

Experiments:
DLD-1 cells = assay: Pan-RAS siRNA knockdown and viability; type: cell-based, human; conditions: si-panRAS vs non-targeting siRNA, 24 h, CellTiter-Glo
Summary of the method: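 DLD-1 cells reverse-transfected in 6-well plates with siRNA pools against HRAS, KRAS and NRAS, or a non-targeting pool. Cells then re-suspended in serum-free RPMI and seeded at 10,000 cells/well in 384-well plates overnight. Dilution series added from 10× stocks in serum-free Opti-mem; 24 h incubation; viability by CellTiter-Glo.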

[1] = tested on: BRAF^V600E-CAAX-expressing MEF cells; assay: Viability assay in mouse embryo fibroblasts; type: cell-based; conditions: compared with Kras^lox/lox MEFs

| SMILES | effect of combined HRAS, NRAS and KRAS knockdown on compound lethality (DLD-1 cells) | sensitivity of BRAF^V600E-CAAX-expressing cells [1] |
| --- | --- | --- |
| CC(C)C[C@@H](C=O)NC(=O)[C@H](CC(C)C)NC(=O)[C@H](CC(C)C)NC(=O)OCc1ccccc1 [MG132, reference compound] (Cbz-Leu-Leu-Leu-aldehyde) | did not sensitize | – |
| CCCS(=O)(=O)Nc1ccc(F)c(C(=O)c2c[nH]c3ncc(-c4ccc(Cl)cc4)cc23)c1F [vemurafenib, reference compound] | – | more sensitive |
